Measured values from ChEMBL document CHEMBL4428042, “Discovery and Characterization of a Class of Pyrazole Inhibitors of Bacterial Undecaprenyl Pyrophosphate Synthase” (J Med Chem, 2016).
Values after ≈ are worked out from the molar mass of the structure shown. Active and inactive are the calls of the source. The rule behind the calls is not given here.

What was measured:
[1] = system: Staphylococcus aureus; experiment: Antibacterial activity against Staphylococcus aureus OXFORD incubated for 18 to 24 hrs by broth microdilution method; assay type: functional
[2] = system: Staphylococcus aureus; experiment: Antibacterial activity against Staphylococcus aureus WCUH29 incubated for 18 to 24 hrs by broth microdilution method; assay type: functional
[3] = system: Streptococcus pneumoniae; experiment: Antibacterial activity against Streptococcus pneumoniae 1629 incubated for 18 to 24 hrs by broth microdilution method; assay type: functional
[4] = system: Streptococcus pneumoniae; experiment: Antibacterial activity against Streptococcus pneumoniae Ery2 incubated for 18 to 24 hrs by broth microdilution method; assay type: functional
[5] = system: Streptococcus pyogenes; experiment: Antibacterial activity against Streptococcus pyogenes 1307006P incubated for 18 to 24 hrs by broth microdilution method; assay type: functional
[6] = system: Moraxella catarrhalis; experiment: Antibacterial activity against Moraxella catarrhalis 1502 incubated for 18 to 24 hrs by broth microdilution method; assay type: functional
[7] = system: Haemophilus influenzae; experiment: Antibacterial activity against Haemophilus influenzae H128 incubated for 18 to 24 hrs by broth microdilution method; assay type: functional
[8] = system: Haemophilus influenzae; experiment: Antibacterial activity against Haemophilus influenzae H128 deficient in AcrA incubated for 18 to 24 hrs by broth microdilution method; assay type: functional
[9] = system: Klebsiella pneumoniae; experiment: Antibacterial activity against Klebsiella pneumoniae 1161486a deficient in tolC incubated for 18 to 24 hrs by broth microdilution method; assay type: functional
[10] = system: Escherichia coli; experiment: Antibacterial activity against Escherichia coli 120 deficient in AcrAB incubated for 18 to 24 hrs by broth microdilution method; assay type: functional
[11] = system: Pseudomonas aeruginosa; experiment: Antibacterial activity against Pseudomonas aeruginosa PAO322 deficient in MexA/B/C/D/E/F incubated for 18 to 24 hrs by broth microdilution method; assay type: functional
[12] = system: Acinetobacter baumannii; experiment: Antibacterial activity against Acinetobacter baumannii ACM1010 incubated for 18 to 24 hrs by broth microdilution method; assay type: functional
[13] = Inhibition of N-terminal FLAG-tagged and C-terminal SBP-tagged Staphylococcus aureus recombination UppS assessed as reduction in IPP condensation to growing prenyl chain by measuring pyrophosphate production incubated for 30 mins
[14] = system: Staphylococcus aureus; experiment: Binding affinity to N-terminal FLAG-tagged and C-terminal SBP-tagged Staphylococcus aureus recombinant UppS expressed in Escherichia coli by affinity selection based ELT screen assay
[15] = biological target: T1, Ditrans,polycis-undecaprenyl-diphosphate synthase ((2E,6E)-farnesyl-diphosphate specific) (Acinetobacter baumannii, UniProt V5VCK8); experiment: Inhibition of hexa-histidine tagged Acinetobacter baumannii UppS expressed in Escherichia coli assessed as reduction in IPP condensation to growing prenyl chain by measuring pyrophosphate production
T1 sequence (V5VCK8 whole entry): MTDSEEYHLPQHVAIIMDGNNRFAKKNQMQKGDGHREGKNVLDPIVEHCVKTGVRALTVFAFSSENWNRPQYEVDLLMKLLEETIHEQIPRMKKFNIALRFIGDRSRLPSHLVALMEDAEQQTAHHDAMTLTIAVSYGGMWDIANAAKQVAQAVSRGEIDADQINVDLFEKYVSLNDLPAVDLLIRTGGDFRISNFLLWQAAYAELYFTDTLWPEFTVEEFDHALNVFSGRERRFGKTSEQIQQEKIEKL

[16] = biological target: T2, Ditrans,polycis-undecaprenyl-diphosphate synthase ((2E,6E)-farnesyl-diphosphate specific) (Klebsiella pneumoniae, UniProt A0A080SPQ8); experiment: Inhibition of hexa-histidine tagged Klebsiella pneumoniae UppS expressed in Escherichia coli assessed as reduction in IPP condensation to growing prenyl chain by measuring pyrophosphate production
T2 sequence (A0A080SPQ8 whole entry): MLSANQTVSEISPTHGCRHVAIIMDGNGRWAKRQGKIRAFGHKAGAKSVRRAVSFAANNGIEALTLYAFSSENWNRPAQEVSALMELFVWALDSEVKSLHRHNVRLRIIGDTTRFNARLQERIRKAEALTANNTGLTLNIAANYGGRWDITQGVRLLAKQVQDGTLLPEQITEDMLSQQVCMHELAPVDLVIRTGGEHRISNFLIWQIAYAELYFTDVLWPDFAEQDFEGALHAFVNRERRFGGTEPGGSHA

[17] = biological target: T3, Ditrans,polycis-undecaprenyl-diphosphate synthase ((2E,6E)-farnesyl-diphosphate specific) (Pseudomonas aeruginosa (strain ATCC 15692 / DSM 22644 / CIP 104116 / JCM14847 / LMG 12228 / 1C / PRS 101 / PAO1), UniProt Q9HXY2); experiment: Inhibition of hexa-histidine tagged Pseudomonas aeruginosa UppS expressed in Escherichia coli assessed as reduction in IPP condensation to growing prenyl chain by measuring pyrophosphate production incubated for 30 mins
T3 sequence (Q9HXY2 whole entry): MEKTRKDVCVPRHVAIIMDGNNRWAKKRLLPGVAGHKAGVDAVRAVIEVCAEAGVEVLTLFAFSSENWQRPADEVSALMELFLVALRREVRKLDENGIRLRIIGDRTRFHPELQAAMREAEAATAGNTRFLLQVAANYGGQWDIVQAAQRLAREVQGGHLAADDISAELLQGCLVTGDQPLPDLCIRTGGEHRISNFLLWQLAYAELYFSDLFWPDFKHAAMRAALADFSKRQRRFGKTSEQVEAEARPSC

[18] = system: Staphylococcus aureus; experiment: Binding affinity to N-terminal FLAG-tagged and C-terminal SBP-tagged Staphylococcus aureus recombination UppS assessed change in melting temperature at 10 uM by SYPRO Orange based assay
[19] = system: Staphylococcus aureus; experiment: Antibacterial activity against Staphylococcus aureus RN4220 transfected with pYH4 in absence of anhydrotetracycline incubated for 18 to 24 hrs by broth microdilution method; assay type: functional
[20] = system: Staphylococcus aureus; experiment: Antibacterial activity against Staphylococcus aureus RN4220 transfected with pYH4 in presence of anhydrotetracycline incubated for 18 to 24 hrs by broth microdilution method; assay type: functional
[21] = system: Staphylococcus aureus; experiment: Antibacterial activity against Staphylococcus aureus RN4220 transfected with pYH4-UppS in absence of anhydrotetracycline incubated for 18 to 24 hrs by broth microdilution method; assay type: functional
[22] = system: Staphylococcus aureus; experiment: Antibacterial activity against Staphylococcus aureus RN4220 transfected with pYH4-UppS in presence of anhydrotetracycline incubated for 18 to 24 hrs by broth microdilution method; assay type: functional
Outline: (§1)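 S. aureus strain carrying an inducible uppS over-expression plasmid, with anhydrotetracycline inducer at 0.1 µg/mL. MIC was compared with the un-induced system and with a plasmid vector control strain.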

[23] = Cytotoxicity against mouse L5178Y TK+/- suspension cells incubated for 72 hrs by Cell-titer-Glo reagent based assay; conditions: read-out: TC50
[24] = system: Staphylococcus aureus; experiment: Antibacterial activity against Staphylococcus aureus RN4220 expressing wild type UppS incubated for 18 to 24 hrs by broth microdilution method; assay type: functional
[25] = system: Staphylococcus aureus; experiment: Antibacterial activity against Staphylococcus aureus RN4220 expressing UppS F103L mutant incubated for 18 to 24 hrs by broth microdilution method; assay type: functional
Outline: (§2)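 S. aureus resistant mutants were isolated from the wild-type laboratory strain in the presence of the pyrazole UppS inhibitor and then tested for MIC.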

[26] = system: Staphylococcus aureus; experiment: Antibacterial activity against Staphylococcus aureus RN4220 expressing UppS F148L mutant incubated for 18 to 24 hrs by broth microdilution method; assay type: functional; outline: as §2
[27] = system: Staphylococcus aureus; experiment: Resistance index, ratio of MIC for antibacterial activity against Staphylococcus aureus RN4220 transfected with pYH4-UppS in presence of anhydrotetracycline to MIC for antibacterial activity against Staphylococcus aureus RN4220 transfected with pYH4-UppS in absence of anhydrotetracycline; assay type: functional; outline: as §1

Compound | MIC [1] [µg/mL] | MIC [2] [µg/mL] | MIC [3] [µg/mL] | MIC [4] [µg/mL] | MIC [5] [µg/mL] | MIC [6] [µg/mL] | MIC [7] [µg/mL] | MIC [8] [µg/mL] | MIC [9] [µg/mL] | MIC [10] [µg/mL] | MIC [11] [µg/mL] | MIC [12] [µg/mL] | IC50 [13] [µM] | Activity [14] | IC50 [15] [µM] | IC50 [16] [µM] | IC50 [17] [µM] | ΔTm [18] [°C] | MIC [19] [µg/mL] | MIC [20] [µg/mL] | also measured
C[C@@H](O)[C@H]1C(=O)N2C(C(=O)O)=C(S[C@@H]3CN[C@H](C(=O)N(C)C)C3)[C@H](C)[C@H]12 [MEROPENEM] | 0.125 (≈ 0.326 µM) | 2 (≈ 5.22 µM) | 0.016 (≈ 0.0417 µM) | 0.016 (≈ 0.0417 µM) | ≤ 0.008 | ≤ 0.008 | 0.125 (≈ 0.326 µM) | 0.125 (≈ 0.326 µM) | 0.03 (≈ 0.0782 µM) | 0.03 (≈ 0.0782 µM) | 0.5 (≈ 1.3 µM) | 0.5 (≈ 1.3 µM) | – | – | – | – | – | – | – | – | –
O=C(O)c1cn(C2CC2)c2cc(N3CCNCC3)c(F)cc2c1=O [CIPROFLOXACIN] | – | 0.5 (≈ 1.51 µM) | 0.25 (≈ 0.754 µM) | 2 (≈ 6.04 µM) | 0.5 (≈ 1.51 µM) | 0.03 (≈ 0.0905 µM) | ≤ 0.008 | ≤ 0.008 | ≤ 0.008 | ≤ 0.008 | ≤ 0.008 | > 8 | – | – | – | – | – | – | – | – | –
Cc1ccc(-c2c(C(=O)N(CCC(N)=O)Cc3ccc(OC(C)C)cc3)cnn2Cc2ccccc2)cc1 | 32 to 64 (≈ 62.7 to 125 µM) | 32 to 64 (≈ 62.7 to 125 µM) | 128 (≈ 251 µM) | 128 (≈ 251 µM) | 128 (≈ 251 µM) | 32 (≈ 62.7 µM) | > 128 | 32 (≈ 62.7 µM) | > 128 | > 128 | > 128 | > 128 | 0.97 | Active | > 100 | > 100 | > 100 | 11 | 64 (≈ 125 µM) | 32 | MIC [21]: 128 µg/mL (≈ 251 µM); MIC [22]: > 128 µg/mL; CC50 at 72 h [23]: 100 µM
CC(C)Oc1ccc(CN(CCC(N)=O)C(=O)c2cnn(Cc3ccccc3)c2-c2ccc3sccc3c2)cc1 | 8 (≈ 14.5 µM) | 4 to 8 (≈ 7.24 to 14.5 µM) | 32 to 64 (≈ 57.9 to 116 µM) | 32 to 64 (≈ 57.9 to 116 µM) | 64 (≈ 116 µM) | 8 to 16 (≈ 14.5 to 28.9 µM) | > 128 | 8 to 16 (≈ 14.5 to 28.9 µM) | > 128 | > 128 | > 128 | > 128 | 0.19 | Active | > 100 | > 100 | > 100 | 8 | 8 (≈ 14.5 µM) | 8 | MIC [21]: 32 µg/mL (≈ 57.9 µM); MIC [22]: 64 µg/mL; MIC [24]: 8 µg/mL (≈ 14.5 µM); MIC [25]: 64 µg/mL (≈ 116 µM); MIC [26]: 64 µg/mL (≈ 116 µM); CC50 at 72 h [23]: 25 µM; Ratio [27]: 2
